Measured values taken from ChEMBL document CHEMBL4613234, “Auxiliary in vitro and in vivo biological evaluation of hydrogen peroxide sensitive prodrugs of methotrexate and aminopterin for the treatment of rheumatoid arthritis” (Bioorg Med Chem, 2020).
Active and inactive are the calls of the source. No cut-off for these calls is given here.

Assays:
[1] = tested on: Rattus norvegicus; experiment: Antiarthritic activity in dark agouti rat model of collagen-induced arthritis assessed as decrease in disease severity at 0.38 mg/kg, ip administered on day 17 and treated until day 31 by macroscopic observation analysis; type: functional, organism-based
How it was run: (§1)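 Dark agouti rats with collagen-induced arthritis; daily i.p. dosing from disease onset (day 17), doses equimolar to 0.3 mg/kg MTX, DMSO kept at 2% (v/v). Arthritis scored macroscopically three times weekly: 1 point per swollen toe, 1 per swollen foot knuckle, 5 for swollen ankle, 0–15 per limb, maximum 60 per rat. n = 8 per group, 10 for vehicle; mean ± SEM.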

[2] = Toxicity in dark agouti rat model of collagen-induced arthritis assessed as increase in body weight at 0.38 mg/kg, ip administered on day 17 and treated until day 31; type: organism-based; details: in vivo
How it was run: (§2)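 Collagen-induced arthritis in dark agouti rats given daily i.p. doses from day 17 in 2% (v/v) DMSO vehicle; n = 8 per group. Tolerability followed as average body weight measured three times weekly, plus general health observation; animals removed early for high arthritis score or declining health.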

[3] = Toxicity in dark agouti rat model of collagen-induced arthritis assessed as adverse effect at 0.38 mg/kg, ip administered on day 17 and treated until day 31; type: organism-based; details: in vivo; how it was run: as §2
[4] = tested on: HL-60; experiment: Cytotoxicity against human HL60 cells assessed reduction in cell viability incubated for 48 hrs in presence of ROS scavenger pyruvate by Alamar blue assay; type: cell-based; details: HL-60, 48 h
How it was run: (§3)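 HL-60, HEK293 and HeLa cells exposed to compound for 48 h with or without pyruvate as ROS scavenger; viability read by Alamar blue; IC50 in nM, mean of at least three replicates ± SEM.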

[5] = tested on: HL-60; experiment: Cytotoxicity against human HL60 cells assessed as reduction in cell viability incubated for 48 hrs in absence of ROS scavenger pyruvate by Alamar blue assay; type: cell-based; details: HL-60, 48 h; how it was run: as §3
[6] = tested on: HeLa; experiment: Cytotoxicity against human HeLa cells assessed as reduction in cell viability incubated for 48 hrs in presence of ROS scavenger pyruvate by Alamar blue assay; type: cell-based; how it was run: as §3
[7] = tested on: HeLa; experiment: Cytotoxicity against human HeLa cells assessed as reduction in cell viability incubated for 48 hrs in absence of ROS scavenger pyruvate by Alamar blue assay; type: cell-based; how it was run: as §3
[8] = tested on: HEK293; experiment: Cytotoxicity against human HEK293 cells assessed as reduction in cell viability incubated for 48 hrs in absence of ROS scavenger pyruvate by Alamar blue assay; type: cell-based; details: HEK293, 48 h; how it was run: as §3
[9] = Prodrug activation in PBS buffer assessed as H2O2-mediated hydrolysis by measuring half life at pH 7.4 measured up to 24 hrs by RP-HPLC/UV analysis; type: physicochemical; details: pH 7.4, 24 h
[10] = Half life of compound in culture media in absence of ROS scavenger pyruvate; type: physicochemical
[11] = Prodrug activation in PBS buffer assessed as H2O2-formation of methotrexate at pH 7.4 measured up to 24 hrs by RP-HPLC/UV analysis; type: physicochemical; details: pH 7.4, 24 h
[12] = Permeability of compound across artificial lipid/oil/lipid tri-layer membrane by PAMPA assay
[13] = tested on: HL-60; experiment: Induction of apoptosis in human HL60 cells assessed as apoptotic cells at 0.1 to 10 uM in absence of ROS scavenger pyruvate by annexin V-FITC/propidium iodide staining based flow cytometry (reference value: 3 %); type: functional
How it was run: (§4)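 HL-60 cells in RPMI without pyruvate, treated 48 h at 10, 1 and 0.1 μM (vehicle 0.1% DMSO); annexin V/PI staining, flow cytometry gating singlets, apoptotic fraction taken as P4 + P5 populations; at least triplicates, mean ± SD; two-tailed unpaired t-test, p < 0.05.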

[14] = tested on: Rattus norvegicus; experiment: Antiarthritic activity in dark agouti rat model of collagen-induced arthritis assessed as decrease in disease severity at 0.3 mg/kg, ip administered on day 17 and treated until day 31 by macroscopic observation analysis; type: functional, organism-based; how it was run: as §1
[15] = tested on: HEK293; experiment: Cytotoxicity against human HEK293 cells assessed as reduction in cell viability incubated for 48 hrs in presence of ROS scavenger pyruvate by Alamar blue assay; type: cell-based; details: HEK293, 48 h; how it was run: as §3
[16] = tested on: HL-60; experiment: Induction of apoptosis in human HL60 cells assessed as apoptotic cells at 0.1 uM in absence of ROS scavenger pyruvate by annexin V-FITC/propidium iodide staining based flow cytometry (reference value: 3 %); type: functional; how it was run: as §4
[17] = Half life of compound in PBS buffer; type: physicochemical
[18] = Half life in human HEK293 cells in absence of ROS scavenger pyruvate; type: ADME, cell-based
[19] = Apparent intrinsic clearance in rat liver microsomes; type: ADME, Microsome; details: read-out: CLH
How it was run: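 Apparent intrinsic clearance (CL'int, mL/min/kg) determined in pooled rat liver microsomes.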

[20] = tested on: Rattus norvegicus; experiment: Antiarthritic activity in dark agouti rat model of collagen-induced arthritis assessed as decrease in disease severity at 0.42 mg/kg, ip administered on day 17 and treated until day 31 by macroscopic observation analysis; type: functional, organism-based; how it was run: as §1
[21] = Toxicity in dark agouti rat model of collagen-induced arthritis assessed as increase in body weight at 0.42 mg/kg, ip administered on day 17 and treated until day 31; type: organism-based; details: in vivo; how it was run: as §2
[22] = Toxicity in dark agouti rat model of collagen-induced arthritis assessed as adverse effect at 0.42 mg/kg, ip administered on day 17 and treated until day 31; type: organism-based; details: in vivo; how it was run: as §2
[23] = tested on: HL-60; experiment: Cytotoxicity against human HL60 cells assessed as reduction in cell viability incubated for 48 hrs in presence of ROS scavenger pyruvate by Alamar blue assay relative to parent compound; type: cell-based; details: hl-60, 48 h
[24] = (§5) Ratio of IC50 for human HL60 cells assessed as reduction in cell viability incubated for 48 hrs in presence of ROS scavenger pyruvate by Alamar blue assay to IC50 for human HL60 cells assessed as reduction in cell viability incubated for 48 hrs in absence of ROS scavenger pyruvate by Alamar blue assay; type: cell-based, HL-60; details: read-out: Ratio IC50
How it was run: (§6)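 Ratio of 48 h Alamar blue IC50 values with versus without pyruvate as ROS scavenger, in HEK293 or HL-60 cells; each IC50 from at least three replicates.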

[25] = as §5, with “HEK293” for “HL60”; type: cell-based; details: read-out: Ratio IC50; how it was run: as §6
[26] = Stability of compound in human HEK293 cells preincubated for 24 hrs followed by compound addition and subsequent removal of HEK293 cells in absence of ROS scavenger pyruvate; type: ADME, cell-based
[27] = Half life in human HEK293 cells in presence of paraquat and absence of ROS scavenger pyruvate; type: ADME, cell-based
[28] = Half life in rat plasma; type: ADME, cell-free
How it was run: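 Reconstituted freeze-dried rat plasma diluted 1:1 with PBS to pH 7.4, incubated at 37 °C; half-life determined.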

[29] = tested on: Rattus norvegicus; experiment: Antiarthritic activity in dark agouti rat model of collagen-induced arthritis assessed as decrease in disease severity at 0.36 mg/kg, ip administered on day 17 and treated until day 31 by macroscopic observation analysis; type: functional, organism-based; how it was run: as §1
[30] = Toxicity in dark agouti rat model of collagen-induced arthritis assessed as increase in body weight at 0.36 mg/kg, ip administered on day 17 and treated until day 31; type: organism-based; details: in vivo; how it was run: as §2
[31] = Toxicity in dark agouti rat model of collagen-induced arthritis assessed as adverse effect at 0.36 mg/kg, ip administered on day 17 and treated until day 31; type: organism-based; details: in vivo; how it was run: as §2

Row | Compound | IC50 [4] | IC50 [5] | IC50 [6] | IC50 [7] | IC50 [8] | t1/2 [9] | half-life [10] | Papp [12] | Activity [13] | IC50 [15] | Activity [16] | half-life [17] | half-life [18] | CLint scaled [19] | other results
1 | Nc1nc(N)c2nc(CN(Cc3ccc(B(O)O)cc3)c3ccc(C(=O)N[C@@H](CCC(=O)O)C(=O)O)cc3)cnc2n1 | 38.3 nM | 7.5 nM | 42.2 nM | 19.2 nM |  |  |  |  |  |  |  |  |  |  | Activity [1]: inactive; Activity [2]: Non-Toxic; Activity [3]: Non-Toxic
2 | CN(Cc1cnc2nc(N)nc(NC(=O)OCc3ccccc3)c2n1)c1ccc(C(=O)N[C@@H](CCC(=O)O)C(=O)O)cc1 |  | > 1000 nM |  |  | > 1000 nM | > 24 h | > 24 h | < 1.5 ×10⁻⁶ cm/s |  |  |  |  |  |  | Drug metabolism [11]: Not Active
3 | CN(Cc1cnc2nc(N)nc(N)c2n1)c1ccc(C(=O)N[C@@H](CCC(=O)O)C(=O)O)cc1 [METHOTREXATE] | 9.8 nM | 8.9 nM | 59.3 nM | 21 nM | 28.6 nM |  | > 24 h | < 1.5 ×10⁻⁶ cm/s | 17% | 35 nM | 14% | > 24 h | > 24 h | 1.5 mL/min/kg | Activity [14]: Active
4 | Nc1nc(N)c2nc(CNc3ccc(C(=O)N[C@@H](CCC(=O)O)C(=O)O)cc3)cnc2n1 [AMINOPTERIN] | 3 nM | 2.5 nM | 3.6 nM | 8.3 nM |  |  |  |  |  |  |  |  |  |  | 
5 | CN(Cc1cnc2nc(N)nc(NC(=O)OCc3ccc(B(O)O)cc3)c2n1)c1ccc(C(=O)N[C@@H](CCC(=O)O)C(=O)O)cc1 | 203 nM | 40.3 nM | 194 nM | 156 nM | 62.9 nM | 0.29 h | 3.4 h | < 1.5 ×10⁻⁶ cm/s | 17% | 192 nM | 7% | > 24 h | 107 h | 1.8 mL/min/kg | Activity [20]: Active; Activity [21]: Non-Toxic; Activity [22]: Non-Toxic; fold change (FC) [23]: 20; selectivity ratio at 48 h [24]: 5; selectivity ratio at 48 h [25]: 5; t1/2 [26]: 16.1 h; half-life [27]: 63.2 h; half-life [28]: 16.4 h
6 | CN(Cc1cnc2nc(N)nc(N)c2n1)c1ccc(C(=O)N[C@@H](CCC(=O)N2CCSC2=O)C(=O)O)cc1 | 36 nM | 40 nM | 207 nM | 164 nM |  |  |  |  |  |  |  |  |  |  | Activity [29]: inactive; Activity [30]: Non-Toxic; Activity [31]: Non-Toxic
